From ChEMBL document CHEMBL3232848, “Design and synthesis of high affinity inhibitors of Plasmodium falciparum and Plasmodium vivax N-myristoyltransferases directed by ligand efficiency dependent lipophilicity (LELP)” (J Med Chem, 2014)

Legend:
[1] = Inhibition of human N-myristoyltransferase using H-Gly-Ser-Asn-Lys-Ser-Lys-Pro-Lys-NH2 as substrate by CPM fluorescence assay
How it was run: (§1)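 IC50 values (mean of two or more determinations) were converted to Ki by Cheng–Prusoff using substrate concentration and Km. For PfNMT, Km was 3.64 μM and substrate was 4.00 μM. The human enzyme values refer to HsNMT1.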

[2] = Inhibition of Plasmodium vivax N-myristoyltransferase by CPM fluorescence assay; how it was run: as §1
[3] = test system: Plasmodium falciparum; experiment: Antimicrobial activity against late stage trophozoite form of Plasmodium falciparum 3D7 infected in RBCs after 48 hrs by SYBR green viability assay; format: functional, organism-based; conditions: 3D7, 96 h, in the assay text read “after 96 hrs” for “after 48 hrs”
How it was run: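 Synchronous 3D7 late trophozoites (33–36 h) were used at 0.1–0.2% parasitemia and 2% hematocrit in washed, buffy-coat-free RBCs, in RPMI 1640 with Albumax, gentamycin and L-glutamine. Seven dilutions from 10.0 to 0.014 μM were run in duplicate at 37 °C under 5% CO2, 5% O2, 90% N2. Drug was replaced at 48 h and incubation continued to 96 h. Read-out was SYBR Green I in saponin/Triton lysis buffer, then fluorescence converted to % growth.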

[4] = target: T1, Glycylpeptide N-tetradecanoyltransferase (Plasmodium falciparum (isolate 3D7), UniProt Q8ILW6); experiment: Inhibition of Plasmodium falciparum N-myristoyltransferase by CPM fluorescence assay; how it was run: as §1
T1 sequence (Q8ILW6 whole entry): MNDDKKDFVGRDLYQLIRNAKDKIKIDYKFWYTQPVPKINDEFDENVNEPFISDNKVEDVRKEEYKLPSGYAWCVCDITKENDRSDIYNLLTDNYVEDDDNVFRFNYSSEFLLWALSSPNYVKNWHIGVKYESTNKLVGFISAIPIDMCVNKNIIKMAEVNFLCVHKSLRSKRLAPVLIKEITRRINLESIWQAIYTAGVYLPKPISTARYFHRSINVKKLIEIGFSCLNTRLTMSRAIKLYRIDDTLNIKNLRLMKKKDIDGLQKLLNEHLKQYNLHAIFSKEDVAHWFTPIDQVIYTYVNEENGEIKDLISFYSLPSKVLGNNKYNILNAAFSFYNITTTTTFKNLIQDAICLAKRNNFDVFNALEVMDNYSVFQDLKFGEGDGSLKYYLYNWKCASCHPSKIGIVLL

[5] = Selectivity ratio of Ki for human N-myristoyltransferase to Ki for Plasmodium vivax N-myristoyltransferase
[6] = Selectivity ratio of Ki for human N-myristoyltransferase to Ki for Plasmodium falciparum N-myristoyltransferase
[7] = Cytotoxicity against human HepG2 cells after 72 hrs by MTS assay; format: cell-based; conditions: read-out: LD50
How it was run: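 HepG2 cells grown in DMEM with 10% FBS and penicillin/streptomycin, 37 °C, 5% CO2, seeded at 5000 cells/well. Seven-point dilution series in medium from a 50 mM DMSO stock; DMSO/medium and puromycin control wells. Incubated 72 h, then MTS/PMS added for 4 h and read at 490 nm. LD50 by nonlinear regression, mean of six determinations.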

[8] = test system: Plasmodium berghei; experiment: Antimicrobial activity against Plasmodium berghei sporozoites infected in 12 hrs compound pretreated human HepG2 cells assessed as reduction in viability of exoerythrocytic forms measured after 48 hrs of incubation by luciferase bioluminescence assay; format: functional, organism-based
How it was run: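 HepG2-A16-CD81EGFP cells expressing GFP-CD81 were grown in DMEM with 10% FCS, glutamine and penicillin/streptomycin at 37 °C, 5% CO2. They were seeded at 3000 cells/well 24 h before infection. Cells were pretreated 12 h with a 12-point dilution series, then infected with luciferase-expressing P. berghei sporozoites (1000/well). Exoerythrocytic form viability was read by bioluminescence after 48 h. EC50 came from a four-parameter variable-slope fit, mean of two determinations.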

[9] = Selectivity ratio of LD50 for human HepG2 cells to EC50 for blood-stage Plasmodium falciparum K1; format: ADME, cell-based; conditions: read-out: Ratio LD50/EC50
[10] = test system: Plasmodium falciparum; experiment: Antimicrobial activity against blood-stage Plasmodium falciparum NF54 assessed as inhibition of [3H]hypoxanthine incorporation after 48 hrs by liquid scintillation counting; format: functional, organism-based
How it was run: (§2)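 Modified Desjardins method. Drug was serially diluted 2-fold, and infected blood was added at 0.3% parasitemia and 2.5% hematocrit. Uninfected blood and drug-free wells served as controls. Plates were held at 37 °C under 93% N2, 4% CO2, 3% O2. After 48 h, [3H]hypoxanthine (0.5 μCi/well) was added for a further 24 h, then cells were harvested and scintillation counted. Counts were taken as % of untreated controls, with IC50 by logit regression.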

[11] = test system: Plasmodium falciparum; experiment: Antimicrobial activity against blood-stage Plasmodium falciparum K1 assessed as inhibition of [3H]hypoxanthine incorporation after 48 hrs by liquid scintillation counting; format: functional, organism-based; how it was run: as §2
[12] = Aqueous solubility of the compound; format: physicochemical
[13] = Selectivity ratio of LD50 for human HepG2 cells to EC50 for blood-stage Plasmodium falciparum NF54; format: ADME, cell-based; conditions: read-out: Ratio LD50/EC50
[14] = test system: Plasmodium falciparum; experiment: Antimicrobial activity against blood-stage Plasmodium falciparum Dd2 assessed as inhibition of [3H]hypoxanthine incorporation after 48 hrs by liquid scintillation counting; format: functional; how it was run: as §2
[15] = Selectivity ratio of LD50 for human HepG2 cells to EC50 for blood-stage Plasmodium falciparum 3D7; format: ADME, cell-based; conditions: read-out: Ratio LD50/EC50
[16] = Selectivity ratio of LD50 for human HepG2 cells to EC50 for blood-stage Plasmodium falciparum Dd2; format: ADME, cell-based; conditions: read-out: Ratio LD50/EC50
[17] = test system: Plasmodium falciparum; experiment: Ratio of EC50 for blood-stage Plasmodium falciparum Dd2 to EC50 for blood-stage Plasmodium falciparum NF54; format: functional
[18] = test system: Plasmodium falciparum; experiment: Antimicrobial activity against blood-stage Plasmodium falciparum 3D7 assessed as inhibition of [3H]hypoxanthine incorporation after 48 hrs by liquid scintillation counting; format: functional, organism-based

Ki [1] | Ki [4] | Structure (SMILES) | Ki [2] | EC50 [3] | other results
788 nM | 71 nM | c1ccc(Cc2noc(-c3sc4ccccc4c3OC3CCNCC3)n2)cc1 | 16 nM | 2.3 µM | 
428 nM | 33 nM | COc1cccc(Cc2nnc(-c3sc4ccccc4c3OC3CCNCC3)o2)c1 | 18 nM | 5.5 µM | Ratio Ki [5]: 24; Ratio Ki [6]: 13
1920 nM | 465 nM | c1ccc(C(c2ccccc2)c2nnc(-c3sc4ccccc4c3OC3CCNCC3)o2)cc1 | 142 nM |  | 
1540 nM | 247 nM | c1ccc(CCc2noc(-c3sc4ccccc4c3OC3CCNCC3)n2)cc1 | 57 nM | 3.79 µM | 
2070 nM | 334 nM | CC(c1ccccc1)c1nnc(-c2sc3ccccc3c2OC2CCNCC2)o1 (racemic) | 77 nM |  | 
976 nM | 98 nM | c1ccc(C2(c3nnc(-c4sc5ccccc5c4OC4CCNCC4)o3)CC2)cc1 | 34 nM |  | 
1550 nM | 152 nM | CC(C)(c1ccccc1)c1nnc(-c2sc3ccccc3c2OC2CCNCC2)o1 | 32 nM |  | 
1370 nM | 77 nM | c1ccc(Cc2nnc(-c3sc4ccccc4c3OC3CCNCC3)o2)cc1 | 39 nM | 9.5 µM | 
2450 nM | 125 nM | OC(c1ccccc1)c1nnc(-c2sc3ccccc3c2OC2CCNCC2)o1 (racemic) | 35 nM | 7.34 µM | 
1190 nM | 120 nM | c1ccc(Cc2nc(-c3sc4ccccc4c3OC3CCNCC3)no2)cc1 | 13 nM |  | 
2770 nM | 391 nM | FC(F)(c1ccccc1)c1nnc(-c2sc3ccccc3c2OC2CCNCC2)o1 | 182 nM |  | 
893 nM | 270 nM | c1ccc(Cc2n[nH]c(-c3sc4ccccc4c3OC3CCNCC3)n2)cc1 | 71 nM |  | 
3950 nM | 212 nM | COC(c1ccccc1)c1nnc(-c2sc3ccccc3c2OC2CCNCC2)o1 (racemic) | 81 nM |  | 
1050 nM | 113 nM | Cc1noc(C)c1Cc1nnc(-c2sc3ccccc3c2OC2CCNCC2)o1 | 38 nM | 5.02 µM | Ratio Ki [6]: 8

The next lines start with the compound.

Structure (SMILES) | Ki [1] | Ki [4] | Ki [2] | EC50 [3] | other results
COc1cccc(Cc2nc(-c3sc4ccccc4c3OC3CCNCC3)no2)c1 | 100 nM | 50 nM | 6 nM | 3.26 µM | 
Clc1cccc(Cc2noc(-c3sc4ccccc4c3OC3CCNCC3)n2)c1 | 871 nM | 163 nM | 58 nM | 1.21 µM | 
O=C(OCCc1ccccc1)c1sc2ccccc2c1OC1CCNCC1 | 10400 nM | 677 nM | 72 nM | 5.6 µM | 
COc1cc(Cc2noc(-c3sc4ccccc4c3OC3CCNCC3)n2)cc(OC)c1 | 207 nM | 15 nM | 5 nM | 2.49 µM | 
O=C(OCCOc1ccccc1)c1sc2ccccc2c1OC1CCNCC1 | 1870 nM | 1130 nM | 123 nM |  | 
Cc1noc(C)c1CCc1nnc(-c2sc3ccccc3c2OC2CCNCC2)o1 | 709 nM | 186 nM | 47 nM |  | 
O=C1C(O)=C([C@H]2CC[C@H](c3ccc(Cl)cc3)CC2)C(=O)c2ccccc21 [ATOVAQUONE] |  |  |  |  | CC50 at 72 h [7]: > 10 µM; EC50 [8]: 0.5 nM
COc1cc(Cc2nc(-c3sc4ccccc4c3OC3CCNCC3)no2)cc(OC)c1 | 50 nM | 15 nM | 8 nM | 3.5 µM | 
COc1cc(CCOC(=O)c2sc3ccccc3c2OC2CCNCC2)cc(OC)c1 | 31 nM | 26 nM | 9 nM | 1.41 µM | 
O=C(NCCCc1ccccc1)c1sc2ccccc2c1OC1CCNCC1 | > 100000 nM | > 10000 nM | 2530 nM |  | 
Cc1n[nH]c(C)c1Cc1nnc(-c2sc3ccccc3c2OC2CCNCC2)o1 | 1540 nM | 55 nM | 75 nM | 2.01 µM | Ratio Ki [6]: 30
Cc1n[nH]c(C)c1CCc1nnc(-c2sc3ccccc3c2OC2CCNCC2)o1 | 2250 nM | 226 nM |  |  | 
COc1cccc(CCOC(=O)c2sc3ccccc3c2OC2CCNCC2)c1 | 2200 nM | 120 nM | 59 nM | 4.2 µM | 
COc1cccc(Cc2noc(-c3sc4ccccc4c3OC3CCNCC3)n2)c1 | 192 nM | 51 nM | 8 nM | 1.45 µM | 
Cc1nn(C)c(C)c1Cc1nnc(-c2sc3ccccc3c2OC2CCNCC2)o1 | 60 nM | 8 nM | 2 nM | 0.302 µM | selectivity ratio [9]: ≤ 40; EC50 [10]: 232 nM; EC50 [11]: 339 nM; solubility [12]: > 8 mM; Ratio Ki [5]: 30; selectivity ratio [13]: ≤ 40; EC50 [14]: 916 nM; CC50 at 72 h [7]: 12.3 µM; selectivity ratio [15]: ≤ 40; selectivity ratio [16]: 14; Ratio EC50 [17]: <4; EC50 [8]: 372 nM; EC50 [18]: 302 nM; Ratio Ki [6]: 8; IC50 [4]: 17 nM
Cc1nn(C)c(C)c1CCc1nnc(-c2sc3ccccc3c2OC2CCNCC2)o1 | 824 nM | 124 nM | 32 nM |  | 
O=C(OCCCc1ccccc1)c1sc2ccccc2c1OC1CCNCC1 | 1160 nM | 3970 nM | 66 nM |  | 
O=C(NCCc1ccccc1)c1sc2ccccc2c1OC1CCNCC1 | > 100000 nM | > 10000 nM | 3780 nM |  | 
CCN(CC)CCCC(C)Nc1ccnc2cc(Cl)ccc12 (configuration not stated) [CHLOROQUINE] |  |  |  |  | EC50 [10]: 13 nM; EC50 [11]: 255 nM; EC50 [14]: 328 nM; EC50 [8]: > 10000 nM; EC50 [18]: 6 nM
O=C(NCCOc1ccccc1)c1sc2ccccc2c1OC1CCNCC1 | > 100000 nM | > 10000 nM | 2210 nM |  | 
